Test results published in ChEMBL document CHEMBL5058577, “EUbOPEN Chemogenomics Library 2 (Multiplex)” (2022).

System: U2OS
Assay: Multiplex assay against U2OS
Format: toxicity, cell-based
Details: human
How it was run: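 Hoechst33342, BioTracker Green Microtubule Cytoskeleton Dye, MitoTracker Red and Annexin V Alexa Fluor 680 were added to live cells at seeding, and imaging on a CQ1 microscope at 37°C and 5% CO2 followed compound addition. Gating by CellPathfinder machine learning separated cells into Hoechst high-intensity objects or normal cells, then normal cells into healthy, pyknosed or fragmented nuclei, then pyknosed cells into mitotic or apoptotic. Per cents of healthy-nucleus cells are reported for the tubulin, mitochondrial-mass and membrane-permeability phenotypes.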

[1] = 12 h, 1 µM, compound concentration 1 uM, replicate 1
[2] = 12 h, 1 µM, compound concentration 1 uM, replicate 2
[3] = 12 h, 10 µM, compound concentration 10 uM, replicate 1
[4] = 12 h, 10 µM, compound concentration 10 uM, replicate 2
[5] = 24 h, 1 µM, compound concentration 1 uM, replicate 1
[6] = 24 h, 1 µM, compound concentration 1 uM, replicate 2
[7] = 24 h, 10 µM, compound concentration 10 uM, replicate 1
[8] = 24 h, 10 µM, compound concentration 10 uM, replicate 2
[9] = 48 h, 1 µM, compound concentration 1 uM, replicate 1
[10] = 48 h, 1 µM, compound concentration 1 uM, replicate 2
[11] = 48 h, 10 µM, compound concentration 10 uM, replicate 1
[12] = 48 h, 10 µM, compound concentration 10 uM, replicate 2

CN(C)C/C=C/C(=O)Nc1ccc(C(=O)N2CCCC(Nc3ncc(Cl)c(-c4c[nH]c5ccccc45)n3)C2)cc1 (configuration not stated)
Population Apoptotic (%) [1]: 77%
Population Fragmented Nuclei (%) [1]: 31%
Population Healthy Nuclei (%) [1]: 60%
Population Hoechst High Intensity Objects (%) [1]: 2%
Population Membrane Permeable-Phenotype (%) [1]: 5%
Population Mitochondria Different-Phenotype (%) [1]: 3%
Population Mitotic Cells (%) [1]: 22%
Population Normal (%) [1]: 97%
Population Pyknosed Nuclei (%) [1]: 8%
Population Tubulin-Different-Phenotype (%) [1]: 4%
Total Cell Count [1]: 228
Population Apoptotic (%) [2]: 83%
Population Fragmented Nuclei (%) [2]: 18%
Population Healthy Nuclei (%) [2]: 77%
Population Hoechst High Intensity Objects (%) [2]: 0%
Population Membrane Permeable-Phenotype (%) [2]: 6%
Population Mitochondria Different-Phenotype (%) [2]: 5%
Population Mitotic Cells (%) [2]: 16%
Population Normal (%) [2]: 99%
Population Pyknosed Nuclei (%) [2]: 4%
Population Tubulin-Different-Phenotype (%) [2]: 8%
Total Cell Count [2]: 139
Population Apoptotic (%) [3]: 80%
Population Fragmented Nuclei (%) [3]: 31%
Population Healthy Nuclei (%) [3]: 47%
Population Hoechst High Intensity Objects (%) [3]: 5%
Population Membrane Permeable-Phenotype (%) [3]: 33%
Population Mitochondria Different-Phenotype (%) [3]: 40%
Population Mitotic Cells (%) [3]: 20%
Population Normal (%) [3]: 94%
Population Pyknosed Nuclei (%) [3]: 20%
Population Tubulin-Different-Phenotype (%) [3]: 49%
Total Cell Count [3]: 233
Population Apoptotic (%) [4]: 75%
Population Fragmented Nuclei (%) [4]: 25%
Population Healthy Nuclei (%) [4]: 54%
Population Hoechst High Intensity Objects (%) [4]: 2%
Population Membrane Permeable-Phenotype (%) [4]: 23%
Population Mitochondria Different-Phenotype (%) [4]: 42%
Population Mitotic Cells (%) [4]: 25%
Population Normal (%) [4]: 97%
Population Tubulin-Different-Phenotype (%) [4]: 37%
Total Cell Count [4]: 121
Population Apoptotic (%) [5]: 93%
Population Fragmented Nuclei (%) [5]: 34%
Population Healthy Nuclei (%) [5]: 53%
Population Hoechst High Intensity Objects (%) [5]: 2%
Population Membrane Permeable-Phenotype (%) [5]: 7%
Population Mitochondria Different-Phenotype (%) [5]: 2%
Population Mitotic Cells (%) [5]: 6%
Population Normal (%) [5]: 97%
Population Pyknosed Nuclei (%) [5]: 11%
Population Tubulin-Different-Phenotype (%) [5]: 6%
Total Cell Count [5]: 271
Population Apoptotic (%) [6]: 100%
Population Fragmented Nuclei (%) [6]: 21%
Population Healthy Nuclei (%) [6]: 67%
Population Hoechst High Intensity Objects (%) [6]: 0%
Population Membrane Permeable-Phenotype (%) [6]: 8%
Population Mitotic Cells (%) [6]: 0%
Population Normal (%) [6]: 99%
Population Tubulin-Different-Phenotype (%) [6]: 5%
Total Cell Count [6]: 164
Population Apoptotic (%) [7]: 87%
Population Fragmented Nuclei (%) [7]: 39%
Population Healthy Nuclei (%) [7]: 35%
Population Hoechst High Intensity Objects (%) [7]: 9%
Population Membrane Permeable-Phenotype (%) [7]: 22%
Population Mitochondria Different-Phenotype (%) [7]: 33%
Population Mitotic Cells (%) [7]: 12%
Population Normal (%) [7]: 90%
Population Pyknosed Nuclei (%) [7]: 25%
Population Tubulin-Different-Phenotype (%) [7]: 29%
Total Cell Count [7]: 239
Population Apoptotic (%) [8]: 97%
Population Fragmented Nuclei (%) [8]: 31%
Population Hoechst High Intensity Objects (%) [8]: 5%
Population Membrane Permeable-Phenotype (%) [8]: 21%
Population Mitochondria Different-Phenotype (%) [8]: 28%
Population Mitotic Cells (%) [8]: 2%
Population Normal (%) [8]: 94%
Population Pyknosed Nuclei (%) [8]: 32%
Population Tubulin-Different-Phenotype (%) [8]: 17%
Total Cell Count [8]: 135
Population Apoptotic (%) [9]: 94%
Population Fragmented Nuclei (%) [9]: 29%
Population Healthy Nuclei (%) [9]: 60%
Population Hoechst High Intensity Objects (%) [9]: 3%
Population Membrane Permeable-Phenotype (%) [9]: 10%
Population Mitochondria Different-Phenotype (%) [9]: 3%
Population Mitotic Cells (%) [9]: 5%
Population Normal (%) [9]: 96%
Population Pyknosed Nuclei (%) [9]: 10%
Population Tubulin-Different-Phenotype (%) [9]: 5%
Total Cell Count [9]: 339
Population Apoptotic (%) [10]: 96%
Population Fragmented Nuclei (%) [10]: 10%
Population Healthy Nuclei (%) [10]: 77%
Population Membrane Permeable-Phenotype (%) [10]: 3%
Population Mitotic Cells (%) [10]: 3%
Population Pyknosed Nuclei (%) [10]: 12%
Population Tubulin-Different-Phenotype (%) [10]: 3%
Total Cell Count [10]: 221
Population Apoptotic (%) [11]: 100%
Population Fragmented Nuclei (%) [11]: 50%
Population Healthy Nuclei (%) [11]: 17%
Population Hoechst High Intensity Objects (%) [11]: 15%
Population Membrane Permeable-Phenotype (%) [11]: 47%
Population Mitochondria Different-Phenotype (%) [11]: 27%
Population Mitotic Cells (%) [11]: 0%
Population Normal (%) [11]: 84%
Population Pyknosed Nuclei (%) [11]: 32%
Population Tubulin-Different-Phenotype (%) [11]: 38%
Total Cell Count [11]: 251
Population Healthy Nuclei (%) [12]: 18%
Population Hoechst High Intensity Objects (%) [12]: 9%
Population Membrane Permeable-Phenotype (%) [12]: 26%
Population Mitochondria Different-Phenotype (%) [12]: 19%
Population Normal (%) [12]: 90%
Population Pyknosed Nuclei (%) [12]: 31%
Population Tubulin-Different-Phenotype (%) [12]: 23%
Total Cell Count [12]: 157
